# Results: ChEMBL document CHEMBL1150309, “Design, synthesis, and biological evaluation of thiophene analogues of chalcones” (Bioorg Med Chem, 2008)
# System: not listed separately
# Assay: Inhibition of bovine brain tubulin polymerization for 20 mins
# Parameters: species or system Bos taurus
# Details: not given
# Summary of the method: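 Bovine brain tubulin (10 µM) preincubated with varying compound concentrations in glutamate buffer at 30 °C, then cooled to 0 °C. GTP added and mixtures warmed to 30 °C in cuvettes while assembly was followed by turbidity. IC50 is the concentration that halves the extent of assembly after 20 min.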
row,Compound,IC50
1,COc1ccccc1-c1ccc(C(=O)c2cc(OC)c(OC)c(OC)c2)s1,1.3 µM
2,COc1cc(C(=O)c2ccc(-c3ccccc3)s2)cc(OC)c1OC,1.5 µM
3,COc1cc(C(=O)c2ccc(-c3ccccc3C)s2)cc(OC)c1OC,1.7 µM

# System: K562
# Assay: Cell cycle arrest in human K562 cells assessed as accumulation at S phase at 1.5 uM after 24 hrs by flow cytometry
# Format: functional
# Details: not given
row,Compound,Activity
1,COc1ccccc1-c1ccc(C(=O)c2cc(OC)c(OC)c(OC)c2)s1,31%

# System: HeLa
# Assay: Antiproliferative activity against human HeLa cells after 2 days
# Format: functional, cell-based
# Details: 48 h
# Summary of the method: (§1)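 Cells suspended at 300,000–500,000 cells/mL of culture medium and mixed 1:1 with dilutions of compound. Incubated 2 days at 37 °C, then cell number counted with a Coulter counter. IC50 is the concentration giving 50% inhibition of proliferation. Values are means from dose–response curves of at least three independent experiments.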
row,Compound,IC50
1,COc1cc(C(=O)/C=C/c2ccc(Cl)cc2)cc(OC)c1OC,> 10 µM
2,COc1ccc(/C=C/C(=O)c2cc(OC)c(OC)c(OC)c2)cc1,1.3 µM
3,COc1cc(C(=O)/C=C/c2ccccc2)cc(OC)c1OC,> 10 µM
4,COc1ccccc1-c1ccc(C(=O)c2cc(OC)c(OC)c(OC)c2)s1,0.16 µM
5,COc1cc(C(=O)c2ccc(-c3ccccc3)s2)cc(OC)c1OC,0.31 µM
6,COc1cc(C(=O)c2ccc(-c3ccccc3C)s2)cc(OC)c1OC,1.6 µM

# System: K562
# Assay: Cell cycle arrest in human K562 cells assessed as accumulation at G0/G1 phase at 1.5 uM after 24 hrs by flow cytometry
# Format: functional
# Details: not given
row,Compound,Activity
1,COc1ccccc1-c1ccc(C(=O)c2cc(OC)c(OC)c(OC)c2)s1,12%

# System: K562
# Assay: Cell cycle arrest in human K562 cells assessed as accumulation at G0/G1phase at 1.3 uM after 24 hrs by flow cytometry
# Format: functional
# Details: not given
row,Compound,Activity
1,COc1cc(C(=O)c2ccc(-c3ccccc3)s2)cc(OC)c1OC,34%

# System: FM3A
# Assay: Antiproliferative activity against mouse FM3A cells after 2 days
# Format: functional, cell-based
# Details: 48 h
# Summary of the method: as §1
row,Compound,IC50
1,COc1cc(C(=O)/C=C/c2ccc(Cl)cc2)cc(OC)c1OC,> 10 µM
2,COc1ccc(/C=C/C(=O)c2cc(OC)c(OC)c(OC)c2)cc1,8.4 µM
3,COc1cc(C(=O)/C=C/c2ccccc2)cc(OC)c1OC,> 10 µM
4,COc1ccccc1-c1ccc(C(=O)c2cc(OC)c(OC)c(OC)c2)s1,0.44 µM
5,COc1cc(C(=O)c2ccc(-c3ccccc3)s2)cc(OC)c1OC,0.46 µM
6,COc1cc(C(=O)c2ccc(-c3ccccc3C)s2)cc(OC)c1OC,2.1 µM

# System: K562
# Assay: Cell cycle arrest in human K562 cells assessed as accumulation at S phase at 4.0 uM after 24 hrs by flow cytometry
# Format: functional
# Details: not given
row,Compound,Activity
1,COc1cc(C(=O)c2ccc(-c3ccccc3C)s2)cc(OC)c1OC,23%

# System: K562
# Assay: Cell cycle arrest in human K562 cells assessed as accumulation at G2/M phase at 1.3 uM after 24 hrs by flow cytometry
# Format: functional
# Details: not given
row,Compound,Activity
1,COc1cc(C(=O)c2ccc(-c3ccccc3)s2)cc(OC)c1OC,18%

# System: K562
# Assay: Cell cycle arrest in human K562 cells assessed as accumulation at G0/G1 phase at 4.0 uM after 24 hrs by flow cytometry
# Format: functional
# Details: not given
row,Compound,Activity
1,COc1cc(C(=O)c2ccc(-c3ccccc3C)s2)cc(OC)c1OC,15%

# System: K562
# Assay: Cell cycle arrest in human K562 cells assessed as accumulation at S phase at 1.3 uM after 24 hrs by flow cytometry
# Format: functional
# Details: not given
row,Compound,Activity
1,COc1cc(C(=O)c2ccc(-c3ccccc3)s2)cc(OC)c1OC,48%

# System: L1210
# Assay: Antiproliferative activity against mouse L1210 cells after 2 days
# Format: functional, cell-based
# Details: L1210, 48 h
# Summary of the method: as §1
row,Compound,IC50
1,COc1cc(C(=O)/C=C/c2ccc(Cl)cc2)cc(OC)c1OC,> 10 µM
2,COc1ccc(/C=C/C(=O)c2cc(OC)c(OC)c(OC)c2)cc1,2.8 µM
3,COc1cc(C(=O)/C=C/c2ccccc2)cc(OC)c1OC,> 10 µM
4,COc1ccccc1-c1ccc(C(=O)c2cc(OC)c(OC)c(OC)c2)s1,0.51 µM
5,COc1cc(C(=O)c2ccc(-c3ccccc3)s2)cc(OC)c1OC,0.56 µM
6,COc1cc(C(=O)c2ccc(-c3ccccc3C)s2)cc(OC)c1OC,2.2 µM

# System: CCRF-CEM
# Assay: Antiproliferative activity against human CEM cells after 2 days
# Format: functional, cell-based
# Details: 48 h
# Summary of the method: as §1
row,Compound,IC50
1,COc1cc(C(=O)/C=C/c2ccc(Cl)cc2)cc(OC)c1OC,> 10 µM
2,COc1ccc(/C=C/C(=O)c2cc(OC)c(OC)c(OC)c2)cc1,1.5 µM
3,COc1cc(C(=O)/C=C/c2ccccc2)cc(OC)c1OC,> 10 µM
4,COc1ccccc1-c1ccc(C(=O)c2cc(OC)c(OC)c(OC)c2)s1,0.37 µM
5,COc1cc(C(=O)c2ccc(-c3ccccc3)s2)cc(OC)c1OC,0.48 µM
6,COc1cc(C(=O)c2ccc(-c3ccccc3C)s2)cc(OC)c1OC,1.2 µM

# Organism: Bos taurus
# Assay: Displacement of [3H]colchicine from bovine brain tubulin at 1 uM
# Details: not given
# Summary of the method: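 Bovine brain tubulin (1 µM) incubated with compound at 1 µM and [³H]colchicine at 5 µM. Result is reported as percent inhibition of colchicine binding.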
row,Compound,inhibition
1,COc1ccccc1-c1ccc(C(=O)c2cc(OC)c(OC)c(OC)c2)s1,74%
2,COc1cc(C(=O)c2ccc(-c3ccccc3)s2)cc(OC)c1OC,74%
3,COc1cc(C(=O)c2ccc(-c3ccccc3C)s2)cc(OC)c1OC,49%

# System: MOLT-4
# Assay: Antiproliferative activity against human MOLT4 cells after 2 days
# Format: functional, cell-based
# Details: MOLT-4, 48 h
# Summary of the method: as §1
row,Compound,IC50
1,COc1cc(C(=O)/C=C/c2ccc(Cl)cc2)cc(OC)c1OC,> 10 µM
2,COc1ccc(/C=C/C(=O)c2cc(OC)c(OC)c(OC)c2)cc1,1.4 µM
3,COc1cc(C(=O)/C=C/c2ccccc2)cc(OC)c1OC,> 10 µM
4,COc1ccccc1-c1ccc(C(=O)c2cc(OC)c(OC)c(OC)c2)s1,0.18 µM
5,COc1cc(C(=O)c2ccc(-c3ccccc3)s2)cc(OC)c1OC,0.4 µM
6,COc1cc(C(=O)c2ccc(-c3ccccc3C)s2)cc(OC)c1OC,0.6 µM

# System: K562
# Assay: Cell cycle arrest in human K562 cells assessed as accumulation at G2/M phase at 4.0 uM after 24 hrs by flow cytometry
# Format: functional
# Details: not given
row,Compound,Activity
1,COc1cc(C(=O)c2ccc(-c3ccccc3C)s2)cc(OC)c1OC,85%

# System: K562
# Assay: Cell cycle arrest in human K562 cells assessed as accumulation at G2/M phase at 1.5 uM after 24 hrs by flow cytometry
# Format: functional
# Details: not given
row,Compound,Activity
1,COc1ccccc1-c1ccc(C(=O)c2cc(OC)c(OC)c(OC)c2)s1,62%
